{
  "source": "paper PMC6220817",
  "about": "(Chemistry (Weinheim an Der Bergstrasse, Germany), 2018)",
  "key": {"tubulin [1]": {"molecular_target": "tubulin", "conditions": "Reported value for the binding to tubulin; cited from earlier work"}, "tubulin [2]": {"molecular_target": "tubulin (Sus scrofa, UniProt P02550+P02554)", "sequence (P02554 whole entry)": "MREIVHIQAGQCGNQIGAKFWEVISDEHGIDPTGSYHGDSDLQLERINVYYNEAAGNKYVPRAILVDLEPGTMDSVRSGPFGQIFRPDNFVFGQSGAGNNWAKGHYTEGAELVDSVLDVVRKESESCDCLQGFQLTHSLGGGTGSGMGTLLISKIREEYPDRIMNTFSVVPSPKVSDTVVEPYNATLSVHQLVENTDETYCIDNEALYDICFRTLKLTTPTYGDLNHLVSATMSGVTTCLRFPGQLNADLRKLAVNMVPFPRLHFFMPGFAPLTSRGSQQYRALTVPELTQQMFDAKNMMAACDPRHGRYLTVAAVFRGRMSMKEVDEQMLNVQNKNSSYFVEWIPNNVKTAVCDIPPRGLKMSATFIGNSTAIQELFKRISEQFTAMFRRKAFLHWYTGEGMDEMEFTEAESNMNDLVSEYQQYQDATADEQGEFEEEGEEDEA", "sequence (P02550 whole entry)": "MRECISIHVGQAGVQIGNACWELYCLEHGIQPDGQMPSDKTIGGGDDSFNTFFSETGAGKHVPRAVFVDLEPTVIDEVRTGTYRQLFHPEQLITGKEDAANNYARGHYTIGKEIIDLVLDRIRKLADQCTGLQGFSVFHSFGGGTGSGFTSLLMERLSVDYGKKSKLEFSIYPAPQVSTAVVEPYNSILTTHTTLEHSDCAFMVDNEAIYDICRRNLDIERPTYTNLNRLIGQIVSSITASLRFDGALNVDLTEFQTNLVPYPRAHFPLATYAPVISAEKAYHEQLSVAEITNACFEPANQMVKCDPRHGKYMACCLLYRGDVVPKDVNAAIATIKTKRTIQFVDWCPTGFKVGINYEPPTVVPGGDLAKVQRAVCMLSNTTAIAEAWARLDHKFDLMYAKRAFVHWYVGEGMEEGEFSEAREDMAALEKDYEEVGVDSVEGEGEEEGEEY", "experiment": "Turbidity measurement of tubulin polymerization", "format": "biochemical, porcine", "conditions": "10 μM compound, 4 μM tubulin, 1 mM GTP; for Turbidity (optical density at 350 nm) / tubulin polymerization: BRB80, 37 °C, 60 min; for Stability of treated microtubules on cooling (turbidity): cooled to 4 °C for 15 min", "how_it_was_run": "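Porcine brain tubulin (4 μM) with 1 mM GTP in BRB80 (80 mM PIPES pH 6.9, 1 mM MgCl2, 1 mM EGTA) at 37 °C. Test compound or taxol at 10 μM, or none. OD350 read by UV/Vis every 1 min for 60 min. Samples then held at 4 °C for 15 min and read again.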"}, "[3]": {"molecular_target": "tubulin (α‐ and β‐tubulin dimer) (porcine (purified from porcine brain)) (UniProt P02550)", "sequence (P02550 whole entry, chain 1 of 2)": "as the sequence (P02550 whole entry) above", "sequence (P02554 whole entry, chain 2 of 2, further chain)": "as the sequence (P02554 whole entry) above", "experiment": "equilibrium dialysis"}},
  "note": "Ends that are not written are not given here. TMR‑5‑maleimide = tetramethylrhodamine-5-maleimide",
  "data": [
    {"molecule": "CC(=O)O[C@H]1C(=O)[C@@]2(C)[C@H]([C@H](OC(=O)c3ccccc3)[C@]3(O)C[C@H](OC(=O)[C@H](O)[C@@H](NC(=O)c4cccc(N(C)C)c4)c4ccccc4)C(C)=C1C3(C)C)[C@]1(OC(C)=O)CO[C@@H]1C[C@@H]2O", "note": "[Taxol derivative, N‐debenzoyl‐N‐[3‐(dimethylamino)benzoyl]taxol]", "values": [
      {"measurement": "Kd", "setting": "tubulin [1]", "value": 49, "unit": "µM"}
    ]},
    {"molecule": "H-CGGGKKHVPGGGSVQIVYKPVDL-OH [2N]", "values": [
      {"measurement": "Turbidity (optical density at 350 nm) / tubulin polymerization", "setting": "tubulin [2]", "value": "increases the turbidity"},
      {"measurement": "Stability of treated microtubules on cooling (turbidity)", "setting": "tubulin [2]", "value": "completely depolymerized"}
    ]},
    {"molecule": "H-KKHVPGGGSVQIVYKPVDLGGGC-OH [2C]", "values": [
      {"measurement": "Turbidity (optical density at 350 nm) / tubulin polymerization", "setting": "tubulin [2]", "value": "less effective"}
    ]},
    {"molecule": "CC(=O)O[C@H]1C(=O)[C@@]2(C)[C@H]([C@H](OC(=O)c3ccccc3)[C@]3(O)C[C@H](OC(=O)[C@H](O)[C@@H](NC(=O)c4ccccc4)c4ccccc4)C(C)=C1C3(C)C)[C@]1(OC(C)=O)CO[C@@H]1C[C@@H]2O", "note": "[taxol, reference compound]", "values": [
      {"measurement": "Stability of treated microtubules on cooling (turbidity)", "setting": "tubulin [2]", "value": "remained stable"}
    ]},
    {"molecule": "H‐Cys(Trt)‐Gly‐Gly‐Gly‐Lys(Boc)‐His(Trt)‐Gln(Trt)‐Pro‐Gly‐Gly‐Gly‐Lys(Boc)‐Val‐Gln(Trt)‐Ile‐Ile‐Asn(Trt)‐Lys(Boc)‐Lys(Boc)‐Leu‐Asp(OtBu)‐Leu‐Alko‐PEG resin [1N]", "values": [
      {"measurement": "Turbidity (optical density at 350 nm) / tubulin polymerization", "setting": "tubulin [2]", "value": "less effective"}
    ]},
    {"molecule": "H-KHQPGGGKVQIINKKLDLGGGC-OH [1C]", "values": [
      {"measurement": "Turbidity (optical density at 350 nm) / tubulin polymerization", "setting": "tubulin [2]", "value": "less effective"}
    ]},
    {"molecule": "C(TMR‑5‑maleimide)GGGKHQPGGGKVQIINKKLDL", "note": "[1N‐TMR]", "values": [
      {"measurement": "Kd", "setting": "[3]", "value": 3.4, "unit": "µM"}
    ]},
    {"molecule": "KHQPGGGKVQIINKKLDLGGGC(TMR‑5‑maleimide)", "note": "[1C‐TMR]", "values": [
      {"measurement": "Kd", "setting": "[3]", "value": 16.7, "unit": "µM"}
    ]}
  ]
}
